Results on 17 molecules are retold here after ChEMBL document CHEMBL3102839, “Growth inhibitory activity for cancer cell lines of lapachol and its natural and semi-synthetic derivatives” (Bioorg Med Chem Lett, 2014).

As usually defined, the IC50 is the midpoint of a concentration-inhibition curve. Low values mean inhibition by little substance, high ones a need for much substance.

Data set [1] can be described thus: Growth inhibition of human Hs683 cells by MTT assay. The class given is functional, cell-based. The conditions noted are these: Hs 683. The method, boiled down: (§1)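 In vitro MTT colorimetric read-out of growth inhibition. Each compound was run across a six-line human cancer panel chosen for differing resistance to pro-apoptotic stimuli. IC50 was taken as the growth inhibitory concentration. No reference drug was included.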
In general terms: Formazan colour is commonly taken as a measure of viable cells.

Data set [2] has as its system LoVo. Put plainly: Growth inhibition of human LoVo cells by MTT assay. The format is functional, cell-based. In short, it runs like this:
as §1

In data set [3] the test system is SK-MEL-28. Put plainly: Growth inhibition of human SK-MEL-28 cells by MTT assay. The format is functional, cell-based. In short, it runs like this:
as §1

The subject of data set [4] is PC-3. The experiment in a line: Growth inhibition of human PC3 cells by MTT assay. The format is functional, cell-based. In short, it runs like this: as §1
Data set [5] in a line: Chemical stability of the compound in cell culture medium assessed as compound recovery after 72 hrs. The class given is physicochemical. The settings on record: read-out: Drug recovery.
Data set [6] has as its system A549. The experiment in a line: Growth inhibition of human A549 cells by MTT assay. The class given is functional, cell-based. In short, it runs like this:
as §1

The nature of data set [7]: Growth inhibition of human U373 cells by MTT assay. The class given is functional, cell-based, U-373MG ATCC. The settings on record: U373 MG. The method, boiled down:
as §1

In data set [8] the test system is Col2. The experiment in a line: Growth inhibition of human Col2 cells. The format is functional. The conditions noted are these: read-out: ED50 (the source's name).
A short description of data set [9]: Growth inhibition of hTERT expressing human RPE1 cells. The class given is functional, TERT-RPE1. The conditions noted are these: RPE-1, read-out: ED50 (the source's name).
In data set [10] the test system is KB. The experiment in a line: Growth inhibition of human KB cells. The class given is functional. The settings on record: read-out: ED50 (the source's name).
Data set [11] has as its system Lu1. Put plainly: Growth inhibition of human Lu1 cells. The format is functional. The settings on record: read-out: ED50 (the source's name).
Data set [12] has as its system LNCaP. The experiment in a line: Growth inhibition of human LNCAP cells. The class given is functional. The settings on record: read-out: ED50 (the source's name).

Structures are written as SMILES. Where only a bound is given, the exact number is not on record here.

Consider `CCCCCCCCCCCCCCCCCC(=O)OC1=C(CC=C(C)C)C(=O)c2ccccc2C1=O`, for which the IC50 in [1], in data set [2], in data set [3], in data set [4], in data set [6] and in [7] was above 100 µM throughout. Moreover, the remaining at 72 h in [5] is above 95%.
As for `O=C1C(O)=C(/C=C/c2ccccc2)C(=O)c2ccccc21`, the IC50 in data set [1] was 42 µM; in [2] it was 82 µM; in data set [3], above 100 µM; in data set [4], above 100 µM; in [6] it was above 100 µM; in data set [7], above 100 µM.
As for `CC(=O)OC1=C(CC=C(C)C)C(=O)c2ccccc2C1=O`, the IC50 was 31 µM in data set [1]; 8 µM in data set [2]; 13 µM in data set [3]; 4 µM in [4]; 5 µM in data set [6]; 30 µM in data set [7]. Moreover, the remaining at 72 h in [5] was above 95%.
Turning to `CCCCCCCC/C=C\CCCCCCCC(=O)OC1=C(CC=C(C)C)C(=O)c2ccccc2C1=O`, the IC50 in data set [1] was determined as 85 µM; in data set [2], 57 µM; in [3] it was 73 µM; in [4], 65 µM; in [6], 59 µM; in data set [7], 84 µM. Moreover, in data set [5], the remaining at 72 h is above 95%.
In the case of `COC1=C(CC=C(C)C)C(=O)c2ccccc2C1=O`, the IC50 in [1] worked out at 36 µM; in data set [2] it was 57 µM; in data set [3], 27 µM; in data set [4], 42 µM; in [6], 36 µM; in data set [7], 78 µM.
As for `CC(C)=CCC/C(C)=C/CC1=C(O)C(=O)c2ccccc2C1=O`, the IC50 in data set [1] was determined as 11 µM; in data set [2] it was 7 µM; in data set [3], 28 µM; in data set [4] it was 12 µM; in [6], 12 µM; in [7], 48 µM.
As for `CCCOC1=C(CC=C(C)C)C(=O)c2ccccc2C1=O`, the IC50 in [1], in data set [2], in [3], in data set [4], in data set [6] and in [7] was above 100 µM throughout.
Take `O=C1C(O)=C(Cc2ccccc2)C(=O)c2ccccc21`: the IC50 in [1] is above 100 µM; in data set [2], 42 µM; in [3], above 100 µM; in data set [4] it was 91 µM; in data set [6], above 100 µM; in data set [7], above 100 µM.
On to `C=CCOC1=C(CC=C(C)C)C(=O)c2ccccc2C1=O`, for which the IC50 in data set [1] worked out at 28 µM; in data set [2] it was 22 µM; in [3] it was 23 µM; in [4] it was 28 µM; in data set [6], 26 µM; in [7], 75 µM.
For the molecule `CC(C)=CCC1=C(Cl)C(=O)c2ccccc2C1=O`, the IC50 is 33 µM in [1]; 25 µM in [2]; 31 µM in [3]; 27 µM in data set [4]; 34 µM in [6]; 26 µM in data set [7]. For the same molecule, the EC50 in data set [8], in data set [9], in data set [10], in data set [11] and in data set [12] was 12.2 µM each time.
As for `CC(C)=CCC1=C(O)C(=O)c2ccccc2C1=O` [LAPACHOL], the IC50 in data set [1] worked out at 11 µM; in [2], 9 µM; in data set [3] it was 8 µM; in data set [4], 4 µM; in data set [6] it was 8 µM; in data set [7], 8 µM.
On to `CCCCCCCCCCCCCCCC(=O)OC1=C(CC=C(C)C)C(=O)c2ccccc2C1=O`, for which the IC50 amounted to 48 µM in data set [1]; 29 µM in [2]; 33 µM in data set [3]; 35 µM in data set [4]; 38 µM in data set [6]; 54 µM in data set [7]. The remaining at 72 h in [5] is above 95%.
Regarding `CCCCCCCCCCCC(=O)OC1=C(CC=C(C)C)C(=O)c2ccccc2C1=O`, the IC50 in data set [1] turned out to be 18 µM; in [2], 27 µM; in [3], 18 µM; in [4] it was 27 µM; in data set [6] it was 35 µM; in data set [7], 31 µM. Further, the remaining at 72 h in data set [5] is above 95%.
Consider `CCOC1=C(CC=C(C)C)C(=O)c2ccccc2C1=O`, for which the IC50 in [1], in data set [2], in [3], in data set [4], in data set [6] and in data set [7] was above 100 µM throughout.
As to `CCCCCCCCCCCCCC(=O)OC1=C(CC=C(C)C)C(=O)c2ccccc2C1=O`, the IC50 was 89 µM in [1]; 50 µM in [2]; 50 µM in data set [3]; 43 µM in [4]; 49 µM in data set [6]; above 100 µM in data set [7]. Besides, in [5], the remaining at 72 h is above 95%.
For the molecule `O=C1C=C(O)C(=O)c2ccccc21` [LAWSONE], the IC50 in data set [1] is 31 µM; in data set [2], above 100 µM; in data set [3] it was above 100 µM; in [4] it was above 100 µM; in data set [6], 58 µM; in data set [7], above 100 µM.
For `CC(C)=CCOC1=C(CC=C(C)C)C(=O)c2ccccc2C1=O`, the IC50 in data set [1] is 41 µM; in data set [2], 32 µM; in data set [3] it was 29 µM; in data set [4], 38 µM; in data set [6], 33 µM; in [7] it was above 100 µM.
